Experimental data as given in ChEMBL document CHEMBL3871280, “Bis(N-amidinohydrazones) and N-(amidino)-N'-aryl-bishydrazones: New classes of antibacterial/antifungal agents” (Bioorg Med Chem, 2017).
Converted amounts (≈) assume the structure as drawn.

Experiments:
[1] = Cytotoxicity against human BEAS2B cells assessed as reduction in cell survival; format: toxicity, cell-based; conditions: beas-2b
[2] = Antifungal activity against fluconazole/itraconazole/voriconazole-susceptible Candida albicans ATCC 2876; format: functional
[3] = Antifungal activity against fluconazole/itraconazole/voriconazole-resistant Candida albicans ATCC 90819; format: functional
Klebsiella pneumoniae = assay: Antibacterial activity against Klebsiella pneumoniae ATCC 27736; format: functional
[4] = system: Mycolicibacterium smegmatis; assay: Antimycobacterial activity against Mycobacterium smegmatis MC2 155; format: functional; conditions: str. MC2 155
In short: (§1)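 Values were set in μM and converted to μg/mL for presentation. Amikacin, ampicillin and ofloxacin served as positive controls.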

[5] = Antifungal activity against fluconazole/itraconazole/voriconazole-resistant Candida albicans ATCC 1237; format: functional
Acinetobacter baumannii = assay: Antibacterial activity against Acinetobacter baumannii ATCC 19606; format: functional
[6] = Antifungal activity against fluconazole/itraconazole/voriconazole-resistant Candida albicans ATCC 64124; format: functional
[7] = Antibacterial activity against Salmonella enterica ATCC 14028; format: functional
[8] = Cytotoxicity against human A549 cells assessed as reduction in cell survival; format: toxicity, cell-based
Staphylococcus aureus = assay: Antibacterial activity against methicillin-resistant Staphylococcus aureus; format: functional; in short: as §1
Candida albicans = assay: Antifungal activity against Candida albicans ATCC 1003; format: functional
Listeria monocytogenes = assay: Antibacterial activity against Listeria monocytogenes ATCC 19115; format: functional
[9] = Antifungal activity against fluconazole/itraconazole/voriconazole-resistant Candida albicans ATCC 10231; format: functional
[10] = Antifungal activity against fluconazole/itraconazole/voriconazole-susceptible Candida albicans ATCC 2310; format: functional
Pseudomonas aeruginosa = assay: Antibacterial activity against Pseudomonas aeruginosa ATCC 27853; format: functional
Escherichia coli = assay: Antibacterial activity against Escherichia coli MC1061; format: functional; in short: as §1
Enterobacter cloacae = assay: Antibacterial activity against Enterobacter cloacae ATCC 13047; format: functional; conditions: subsp. cloacae ATCC 13047
Bacillus subtilis = assay: Antibacterial activity against Bacillus subtilis 168; format: functional; conditions: subsp. subtilis str. 168
Enterococcus = assay: Antibacterial activity against vancomycin-resistant Enterococcus; format: functional; in short: as §1

With `C/C(=N\NC(=N)N)c1ccc(Cc2ccc(/C(C)=N/NC(=N)N)cc2)cc1.Cl.Cl` the IC50 [1] was 2.9 µg/mL, the MIC [2] was 8.9 µM and the MIC [3] was 17.8 µM. For the same compound, the MIC (Klebsiella pneumoniae) was greater than 500 µM, the MIC [4] was 2 µM and the MIC [5] was 17.8 µM. The MIC (Acinetobacter baumannii) was greater than 500 µM, the MIC [6] was 17.8 µM and the MIC [7] was greater than 500 µM. For the same compound, the IC50 [8] was 4.3 µg/mL, the MIC (Staphylococcus aureus) was 3.9 µM and the MIC (Candida albicans) was 17.8 µM. For the same compound, the MIC (Listeria monocytogenes) was 3.9 µM, the MIC [9] was 17.8 µM and the MIC [10] was 17.8 µM. The MIC (Pseudomonas aeruginosa) was greater than 500 µM, the MIC (Escherichia coli) was greater than 500 µM and the MIC (Enterobacter cloacae) was greater than 500 µM. It also gave an MIC (Bacillus subtilis) greater than 500 µM and an MIC (Enterococcus) of 2 µM.
Work on `Cl.N#Cc1ccc(N/N=C/c2ccc(-c3ccc(/C=N/NC(=N)N)cc3)cc2)cc1` yielded an IC50 [1] of 1.9 µg/mL, an MIC [2] of 37.3 µM and an MIC [3] of 37.3 µM. For the same compound, the MIC (Klebsiella pneumoniae) was 15.6 to 31.3 µM, the MIC [4] was 15.6 to 31.3 µM and the MIC [5] was 37.3 µM. It also gave an MIC (Acinetobacter baumannii) of 15.6 to 31.3 µM, an MIC [6] of 74.9 µM and an MIC [7] of 15.6 µM. The IC50 [8] was 4.2 µg/mL, the MIC (Staphylococcus aureus) was 15.6 µM and the MIC (Candida albicans) was 18.7 µM. For the same compound, the MIC (Listeria monocytogenes) was 7.8 µM, the MIC [9] was 37.3 µM and the MIC [10] was 37.3 µM. The MIC (Pseudomonas aeruginosa) was 31.3 to 62.5 µM, the MIC (Escherichia coli) was 62.5 to 125 µM and the MIC (Enterobacter cloacae) was 500 µM. It also gave an MIC (Bacillus subtilis) of 31.3 µM and an MIC (Enterococcus) of 2 to 3.9 µM.
In the case of `Cl.N=C(N)N/N=C/c1ccc(-c2ccc(/C=N/Nc3ccc(F)cc3F)cc2)cc1`, the IC50 [1] is reported as 5.8 µg/mL, the MIC [2] is reported as 9.1 µM and the MIC [3] is reported as 18.2 µM. The MIC (Klebsiella pneumoniae) was greater than 500 µM, the MIC [4] was 2 to 3.9 µM and the MIC [5] was 9.1 µM. The MIC (Acinetobacter baumannii) was greater than 500 µM, the MIC [6] was 9.1 µM and the MIC [7] was greater than 500 µM. For the same compound, the IC50 [8] was 4.8 µg/mL, the MIC (Staphylococcus aureus) was 3.9 µM and the MIC (Candida albicans) was 4.5 µM. The MIC (Listeria monocytogenes) was 2 to 3.9 µM, the MIC [9] was 2.3 µM and the MIC [10] was 9.1 µM. For the same compound, the MIC (Pseudomonas aeruginosa) was greater than 500 µM, the MIC (Escherichia coli) was greater than 500 µM and the MIC (Enterobacter cloacae) was greater than 500 µM. It also gave an MIC (Bacillus subtilis) greater than 500 µM and an MIC (Enterococcus) of 3.9 µM.
Work on `Cl.N=C(N)N/N=C/c1ccc(-c2ccc(/C=N/Nc3ccccc3Br)cc2)cc1` yielded an IC50 [1] of 3.4 µg/mL, an MIC [2] of 8.3 µM and an MIC [3] of 8.3 µM. For the same compound, the MIC (Klebsiella pneumoniae) was greater than 500 µM, the MIC [4] was 3.9 µM and the MIC [5] was 8.3 µM. It also gave an MIC (Acinetobacter baumannii) greater than 500 µM, an MIC [6] of 8.3 µM and an MIC [7] greater than 500 µM. For the same compound, the IC50 [8] was 6.7 µg/mL, the MIC (Staphylococcus aureus) was 2 µM and the MIC (Candida albicans) was 4.1 µM. For the same compound, the MIC (Listeria monocytogenes) was 2 µM, the MIC [9] was 4.1 µM and the MIC [10] was 8.3 µM. The MIC (Pseudomonas aeruginosa) was greater than 500 µM, the MIC (Escherichia coli) was greater than 500 µM and the MIC (Enterobacter cloacae) was greater than 500 µM. It also gave an MIC (Bacillus subtilis) greater than 500 µM and an MIC (Enterococcus) of 2 µM.
For `C[C@@H]1[C@H](O)[C@@H](C)/C=C/C=C/C=C/C=C/C=C/C=C/C=C/[C@H](O[C@@H]2O[C@H](C)[C@@H](O)[C@H](N)[C@@H]2O)C[C@@H]2O[C@](O)(C[C@@H](O)C[C@@H](O)[C@H](O)CC[C@@H](O)C[C@@H](O)CC(=O)O[C@H]1C)C[C@H](O)[C@H]2C(=O)O` [AMPHOTERICIN B], the IC50 [1] was 17.7 µg/mL (≈ 19.2 µM), the MIC [6] was 2.1 to 4.2 µM (≈ 1.94 to 3.88 µg/mL) and the IC50 [8] was 18.2 µg/mL (≈ 19.7 µM).
Work on `Cl.N=C(N)N/N=C/c1ccc(-c2ccc(/C=N/Nc3ccc(Cl)cc3)cc2)cc1` yielded an IC50 [1] of 6 µg/mL, an MIC [2] of 18.3 µM and an MIC [3] of 18.3 µM. It also gave an MIC (Klebsiella pneumoniae) greater than 500 µM, an MIC [4] of 3.9 µM and an MIC [5] of 36.5 µM. The MIC (Acinetobacter baumannii) was greater than 500 µM, the MIC [6] was 36.5 µM and the MIC [7] was greater than 500 µM. For the same compound, the IC50 [8] was 4.9 µg/mL, the MIC (Staphylococcus aureus) was 7.8 µM and the MIC (Candida albicans) was 9.1 µM. The MIC (Listeria monocytogenes) was 3.9 µM, the MIC [9] was 18.3 µM and the MIC [10] was 9.1 µM. The MIC (Pseudomonas aeruginosa) was greater than 500 µM, the MIC (Escherichia coli) was greater than 500 µM and the MIC (Enterobacter cloacae) was greater than 500 µM. For the same compound, the MIC (Bacillus subtilis) was greater than 500 µM and the MIC (Enterococcus) was 3.9 µM.
`Cl.Cl.N=C(N)N/N=C/c1ccc(-c2cccc(/C=N/NC(=N)N)c2)cc1` showed an IC50 [1] of 5.7 µg/mL, an MIC [2] of 9.9 µM and an MIC [3] of 9.9 µM. It also gave an MIC (Klebsiella pneumoniae) greater than 500 µM, an MIC [4] of 1 µM and an MIC [5] of 9.9 µM. For the same compound, the MIC (Acinetobacter baumannii) was greater than 500 µM, the MIC [6] was 9.9 µM and the MIC [7] was greater than 500 µM. For the same compound, the IC50 [8] was 13.9 µg/mL, the MIC (Staphylococcus aureus) was 3.9 µM and the MIC (Candida albicans) was 9.9 µM. It also gave an MIC (Listeria monocytogenes) of 1 µM, an MIC [9] of 9.9 µM and an MIC [10] of 9.9 µM. For the same compound, the MIC (Pseudomonas aeruginosa) was greater than 500 µM, the MIC (Escherichia coli) was greater than 500 µM and the MIC (Enterobacter cloacae) was greater than 500 µM. For the same compound, the MIC (Bacillus subtilis) was greater than 500 µM and the MIC (Enterococcus) was 3.9 µM.
`C/C(=N\NC(=N)N)c1ccc(/C(C)=N/NC(=N)N)cc1` showed an MIC [2] greater than 90.1 µM, an MIC [3] greater than 90.1 µM and an MIC (Klebsiella pneumoniae) of 500 µM (≈ 137 µg/mL). For the same compound, the MIC [4] was greater than 500 µM, the MIC [5] was greater than 90.1 µM and the MIC (Acinetobacter baumannii) was 500 µM (≈ 137 µg/mL). The MIC [6] was 90.1 µM (≈ 24.7 µg/mL), the MIC [7] was 250 to 500 µM (≈ 68.6 to 137 µg/mL) and the MIC (Staphylococcus aureus) was greater than 500 µM. The MIC (Candida albicans) was greater than 90.1 µM, the MIC (Listeria monocytogenes) was 250 µM (≈ 68.6 µg/mL) and the MIC [9] was greater than 90.1 µM. It also gave an MIC [10] greater than 90.1 µM, an MIC (Pseudomonas aeruginosa) of 250 µM (≈ 68.6 µg/mL) and an MIC (Escherichia coli) greater than 500 µM. It also gave an MIC (Enterobacter cloacae) greater than 500 µM, an MIC (Bacillus subtilis) of 250 µM (≈ 68.6 µg/mL) and an MIC (Enterococcus) of 125 µM (≈ 34.3 µg/mL).
`N=C(N)N/N=C/c1ccc(-c2ccc(/C=N/Nc3ccc(Cl)cc3Cl)cc2)cc1` showed an MIC [2] of 33.8 µM (≈ 14.4 µg/mL), an MIC [3] of 67.8 µM (≈ 28.8 µg/mL) and an MIC (Klebsiella pneumoniae) greater than 500 µM. It also gave an MIC [4] of 3.9 µM (≈ 1.66 µg/mL), an MIC [5] of 33.8 µM (≈ 14.4 µg/mL) and an MIC (Acinetobacter baumannii) greater than 500 µM. For the same compound, the MIC [6] was 67.8 µM (≈ 28.8 µg/mL), the MIC [7] was greater than 500 µM and the MIC (Staphylococcus aureus) was 7.8 µM (≈ 3.32 µg/mL). For the same compound, the MIC (Candida albicans) was 16.8 µM (≈ 7.15 µg/mL), the MIC (Listeria monocytogenes) was 7.8 µM (≈ 3.32 µg/mL) and the MIC [9] was 16.8 µM (≈ 7.15 µg/mL). The MIC [10] was 16.8 µM (≈ 7.15 µg/mL), the MIC (Pseudomonas aeruginosa) was greater than 500 µM and the MIC (Escherichia coli) was greater than 500 µM. For the same compound, the MIC (Enterobacter cloacae) was greater than 500 µM, the MIC (Bacillus subtilis) was greater than 500 µM and the MIC (Enterococcus) was 7.8 µM (≈ 3.32 µg/mL).
